Test results reported in ChEMBL document CHEMBL2417386, “Novel conjugated quinoline-indoles compromise Plasmodium falciparum mitochondrial function and show promising antimalarial activity” (J Med Chem, 2013).

Columns and labels:
[1] = Selectivity index, ratio of IC50 for HEK293 cells to IC50 for Plasmodium falciparum 3D7 after 72 hrs; assay type: toxicity, cell-based; settings: human, read-out: Ratio IC50
Procedure, shortened: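 Parasite (3D7) viability assay and HEK293 viability assay, each with a 72 h exposure. Index taken as the ratio of the IC50 values, HEK293 over 3D7.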

[2] = tested on: Plasmodium falciparum; assay: Antimalarial activity against Plasmodium falciparum K1 infected in RBC assessed as growth inhibition after 48 hrs by SYBR Green-I fluorescence assay; assay type: functional, organism-based; settings: K1, 48 h
Procedure, shortened: (§1)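 Parasite-infected red cells exposed to compound for 48 h; growth read by SYBR Green-I fluorescence; IC50 derived. Where a ± is given, it is the standard deviation of three individual experiments.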

[3] = tested on: Plasmodium falciparum; assay: Antimalarial activity against Plasmodium falciparum 3D7 infected in RBC assessed as growth inhibition after 48 hrs by SYBR Green-I fluorescence assay; assay type: functional, organism-based; settings: 3D7, 48 h; procedure, shortened: as §1
[4] = tested on: Plasmodium falciparum; assay: Resistant index, ratio of IC50 for Plasmodium falciparum K1 to IC50 for Plasmodium falciparum 3D7; assay type: functional
Procedure, shortened: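 Ratio of K1 to 3D7 IC50 values. Each IC50 comes from a 48 h drug exposure of the P. falciparum strain, with growth read by SYBR Green-I fluorescence. Where spread is given, it is the standard deviation of three individual experiments.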

[5] = tested on: Plasmodium falciparum; assay: Ratio of IC50 for trophozoite stage of Plasmodium falciparum 3D7 infected in RBC after 5 hrs in presence of 5 uM ALLN to IC50 for trophozoite stage of Plasmodium falciparum 3D7 infected in RBC after 5 hrs in absence of ALLN; assay type: functional
Procedure, shortened: (§2)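 Trophozoite-stage parasites pulsed 5 h with compound, with or without ALLN (0.2 or 5 μM). Drug and ALLN then removed; culture continued a further 43 h before survival was assessed. Antagonism expressed as the ratio of IC50 with ALLN to IC50 without ALLN.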

[6] = tested on: Plasmodium falciparum; assay: Ratio of IC50 for trophozoite stage of Plasmodium falciparum 3D7 infected in RBC after 5 hrs in presence of 0.2 uM ALLN to IC50 for trophozoite stage of Plasmodium falciparum 3D7 infected in RBC after 5 hrs in absence of ALLN; assay type: functional; procedure, shortened: as §2
[7] = tested on: Plasmodium falciparum; assay: Antimalarial activity against trophozoite stage of Plasmodium falciparum 3D7 infected in RBC assessed as growth inhibition after 5 hrs by SYBR Green-I fluorescence assay; assay type: functional, organism-based; settings: 3D7, 5 h
Procedure, shortened: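 Trophozoite-stage parasites pulsed with compound for 5 h. Drug then washed out and parasites cultured a further 43 h before survival was assessed.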

[8] = tested on: Plasmodium falciparum; assay: Ratio of IC50 for trophozoite stage of Plasmodium falciparum 3D7 infected in RBC after 5 hrs to IC50 for Plasmodium falciparum 3D7 infected in RBC after 48 hrs; assay type: functional
[9] = tested on: Plasmodium falciparum; assay: Antimalarial activity against mid to late trophozoite stage of Plasmodium falciparum 3D7 infected in RBC assessed as abnormal mitochondria at 0.0002 uM after 0.5 hrs by MitoTracker Red CMXRos-based fluorescence microscopic analysis relative to untreated control; assay type: functional
[10] = tested on: Plasmodium falciparum; assay: Antimalarial activity against mid to late trophozoite stage of Plasmodium falciparum 3D7 infected in RBC assessed as abnormal mitochondria at 0.001 uM after 0.5 hrs by MitoTracker Red CMXRos-based fluorescence microscopic analysis relative to untreated control; assay type: functional
[11] = tested on: Plasmodium falciparum; assay: Antimalarial activity against mid to late trophozoite stage of Plasmodium falciparum 3D7 infected in RBC assessed as nonviable parasite at 0.0002 uM after 0.5 hrs by SYTO 61 staining-based flow cytometric analysis relative to untreated control; assay type: functional
[12] = tested on: Plasmodium falciparum; assay: Antimalarial activity against mid to late trophozoite stage of Plasmodium falciparum 3D7 infected in RBC assessed as nonviable parasite at 0.001 uM after 0.5 hrs by SYTO 61 staining-based flow cytometric analysis relative to untreated control; assay type: functional
[13] = tested on: Plasmodium falciparum; assay: Antimalarial activity against mid to late trophozoite stage of Plasmodium falciparum 3D7 infected in RBC assessed as abnormal mitochondria at 20 uM after 0.5 hrs by MitoTracker Red CMXRos-based fluorescence microscopic analysis relative to untreated control; assay type: functional
[14] = tested on: Plasmodium falciparum; assay: Gametocytocidal activity against synchronous stage 4 to 5 of transgenic Plasmodium falciparum NF54 gametocyte harboring pfs16 promoter assessed as parasite viability after 72 hrs by MitoTracker Red CMXRos-based assay; assay type: functional, organism-based; settings: NF54, 72 h
[15] = Inhibition of beta-hematin formation after 24 hrs by spectrophotometric analysis in presence of nonidet P40; assay type: functional
[16] = tested on: Plasmodium falciparum; assay: Gametocytocidal activity against synchronous stage 4 to 5 of transgenic Plasmodium falciparum NF54 gametocyte harboring pfs16 promoter assessed as inhibition of parasite viability at 60 uM after 72 hrs by MitoTracker Red CMXRos-based assay relative to control; assay type: functional; settings: NF54, 72 h
[17] = tested on: Plasmodium falciparum; assay: Antimalarial activity against mid to late trophozoite stage of Plasmodium falciparum 3D7 infected in RBC assessed as abnormal mitochondria at 0.005 uM after 0.5 hrs by MitoTracker Red CMXRos-based fluorescence microscopic analysis relative to untreated control; assay type: functional
[18] = tested on: Plasmodium falciparum; assay: Antimalarial activity against mid to late trophozoite stage of Plasmodium falciparum 3D7 infected in RBC assessed as abnormal mitochondria at 40 uM after 0.5 hrs by MitoTracker Red CMXRos-based fluorescence microscopic analysis relative to untreated control; assay type: functional
[19] = tested on: Plasmodium falciparum; assay: Antimalarial activity against mid to late trophozoite stage of Plasmodium falciparum 3D7 infected in RBC assessed as abnormal mitochondria at 200 uM after 0.5 hrs by MitoTracker Red CMXRos-based fluorescence microscopic analysis relative to untreated control; assay type: functional
[20] = tested on: Plasmodium falciparum; assay: Antimalarial activity against mid to late trophozoite stage of Plasmodium falciparum 3D7 infected in RBC assessed as abnormal mitochondria at 1000 uM after 0.5 hrs by MitoTracker Red CMXRos-based fluorescence microscopic analysis relative to untreated control; assay type: functional
[21] = tested on: Plasmodium falciparum; assay: Antimalarial activity against mid to late trophozoite stage of Plasmodium falciparum 3D7 infected in RBC assessed as nonviable parasite at 0.005 uM after 0.5 hrs by SYTO 61 staining-based flow cytometric analysis relative to untreated control; assay type: functional
[22] = tested on: Plasmodium falciparum; assay: Antimalarial activity against mid to late trophozoite stage of Plasmodium falciparum 3D7 infected in RBC assessed as nonviable parasite at 40 uM after 0.5 hrs by SYTO 61 staining-based flow cytometric analysis relative to untreated control; assay type: functional
[23] = tested on: Plasmodium falciparum; assay: Antimalarial activity against mid to late trophozoite stage of Plasmodium falciparum 3D7 infected in RBC assessed as nonviable parasite at 200 uM after 0.5 hrs by SYTO 61 staining-based flow cytometric analysis relative to untreated control; assay type: functional
[24] = tested on: Plasmodium falciparum; assay: Antimalarial activity against mid to late trophozoite stage of Plasmodium falciparum 3D7 infected in RBC assessed as nonviable parasite at 1000 uM after 0.5 hrs by SYTO 61 staining-based flow cytometric analysis relative to untreated control; assay type: functional

`Nc1cc(CCc2c[nH]c3ccccc23)nc2ccccc12` gave a selectivity ratio at 72 h [1] of 67, an IC50 [2] of 2.2 µM and an IC50 [3] of 0.9 µM.

In the case of `C[n+]1c(/C=C/c2c[nH]c3cc(F)ccc23)cc(N)c2ccccc21.[I-]`, the “Ratio IC50” value [4] is reported as 0.3, the selectivity ratio at 72 h [1] is reported as 4 and the IC50 [2] is reported as 0.14 µM. For the same compound, the IC50 [3] was 0.29 µM.

For `CC1(C)N=C(N)N=C(N)N1OCCCOc1cc(Cl)c(Cl)cc1Cl`, the “Ratio IC50” value [5] was 0.7, the “Ratio IC50” value [6] was 0.7 and the IC50 [7] was 0.0004 µM. For the same compound, the IC50 [3] was 0.00046 µM, the “Ratio IC50” value [8] was 0.9 and the Activity [9] was 3%. It also gave an Activity [10] of 3%, an Activity [11] of 40% and an Activity [12] of 73%.

With `CN(C)c1ccc2nc3ccc(N(C)C)cc3[s+]c2c1.[Cl-]` [METHYLENE BLUE ANHYDROUS] the “Ratio IC50” value [5] was 3.2, the “Ratio IC50” value [6] was 2.1 and the IC50 [7] was 0.03 µM. For the same compound, the IC50 [2] was 0.008 µM, the IC50 [3] was 0.02 µM and the “Ratio IC50” value [8] was 1.5.

Work on `CCCC[n+]1c(/C=C/c2c[nH]c3ccccc23)cc(N)c2ccccc21` yielded a selectivity ratio at 72 h [1] of 4, an IC50 [2] of 0.44 µM and an IC50 [3] of 0.45 µM.

`N#CC(C#N)=NNc1cccc(Cl)c1` [CARBONYL CYANIDE M-CHLOROPHENYLHYDRAZONE] showed an Activity [13] of 74%.

`C[C@H]1[C@H](OC(=O)CCC(=O)O)O[C@@H]2O[C@@]3(C)CC[C@H]4[C@H](C)CC[C@@H]1[C@@]24OO3` [ARTESUNATE] showed an IC50 [14] of 0.008 µM.

`Cc1cc(N)c2ccccc2[n+]1C` gave an IC50 [2] greater than 5 µM and an IC50 [3] greater than 4 µM.

`CCN(CC)CCCC(C)Nc1ccnc2cc(Cl)ccc12` (centres undefined) [CHLOROQUINE] gave an IC50 [15] of 30 µM, an inhibition at 60 µM [16] of 100% and an Activity [17] of 12%. For the same compound, the Activity [18] was 0%, the Activity [19] was 5% and the Activity [20] was 8%. The Activity [21] was 84%, the Activity [22] was 23% and the Activity [23] was 36%. For the same compound, the Activity [24] was 85%.
